Test results as given in ChEMBL document CHEMBL4513216, “Probing the Open Global Health Chemical Diversity Library for Multistage-Active Starting Points for Next-Generation Antimalarials” (ACS Infect Dis, 2020).

assay: Toxicity liver stage against HepG2, at 10uM; type: cell-based; design: test concentration 10 uM, cell line HepG2-A16-CD81EGFP; details: human, HepG2-A16-CD81EGFP cells; read-out: INHIBITION
How it was run: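 Uninfected HepG2-A16-CD81EGFP cells, 3 × 10^3 per well, 1536-well, plated on prespotted compound at 10 μM final, parasite-free screening media added to match infected plates; puromycin 10 μM positive, DMSO 0.5% negative; run in parallel with 48 h PbLuc assay at 37 °C, 5% CO2; viability by CellTiter-Glo luminescence, normalized to controls.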

Row | Structure (SMILES) | cytotoxicity at 10 µM
1 | Cc1ccc(NC(=O)Cn2ccc3c(=O)n(C)ccc32)cc1F | -2.74%
2 | CC(C)CCc1n[nH]c(C(=O)O)c1Br | -3.09%
3 | CN1CCN(C(=O)c2cc3sccc3n2Cc2ccccc2)CC1 | 4.38%
4 | COc1nn(C)cc1C(=O)N1CCC(c2ccccc2)C1 (stereo unspecified) | -2.18%
5 | COC(C)(CNS(=O)(=O)c1cccnc1)c1ccccc1F (stereo unspecified) | -0.403%
6 | CCS(=O)(=O)N1Cc2c(Cn3cccc3)nn(C(C)C)c2C1 | 13.6%
7 | CCOCC1CC2(CCN(C(=O)C3CCSCC3)CC2)CO1 (stereo unspecified) | 2.5%
8 | OCCN1CCOC2(CCCN(c3ncccn3)C2)C1 (stereo unspecified) | 9.55%
9 | COCC(=O)N1C[C@@H]2COC[C@]2(COC)C1 | 5.44%
10 | CCOC[C@H]1CC[C@H]2[C@H](CCN2S(=O)(=O)Cc2ccccc2)O1 | 8.61%
11 | CC(C)CCN1N=C(C(=O)N2CCCCCC2)S(=O)(=O)c2ccccc21 | 11.8%
12 | O=C(c1ccc(Cl)cc1-n1cnnn1)N1CCC2(CC1)OCCO2 | 3.51%
13 | COc1ccccc1OCC(=O)NCC(O)(c1ccccc1)C1CC1 (stereo unspecified) | -16.1%
14 | CC(C)(C)C(=O)NCCn1ccc(-c2ccncc2)n1 | -26.7%
15 | Cc1nn(Cc2ccc(C(=O)NCCCN3CCOCC3)o2)c(C)c1Cl | -5.47%
16 | CCCn1c(N2CCCC(C)C2)nc2c(C)nn(C)c2c1=O (stereo unspecified) | 13.4%
17 | COc1c(C)cnc(CNCC(C)C)c1C | -0.135%
18 | CCOCCCNC(=O)c1cn(CC)nc1C | 5.37%
19 | Cc1noc(C)c1CC(=O)N[C@@H]1CC[C@@H](Oc2ccccc2)[C@@H]1O | 2.04%
20 | CNC(=O)C1(Cc2cc(C(C)C)no2)CCN(Cc2ccccn2)C1 (stereo unspecified) | 6.24%
21 | CC(C(=O)N1CCCC1)n1nc(-c2cccs2)cc(N)c1=O (stereo unspecified) | 6.66%
22 | Cc1nn(C(C)C)cc1S(=O)(=O)N(C)Cc1nonc1C | 11.6%
23 | CC(C)c1nnc(CCC(=O)N2CCOC(c3cnccn3)C2)o1 (stereo unspecified) | -2.01%

Row | Structure (SMILES) | cytotoxicity at 10 µM
24 | O=S(=O)(c1ccccc1)N1C[C@@H]2CCCCN(Cc3cccs3)[C@@H]2C1 | 1.56%
25 | Cc1ccc(S(=O)(=O)N2CCCC(c3n[nH]cc3C(=O)N(C)C)C2)cc1 (stereo unspecified) | 6.91%
26 | CC(C)Nc1ncc(-c2ccncc2)c([C@@H]2CCCO2)n1 | 10.8%
27 | O=C(CCS(=O)(=O)C1CCCC1)N1CCC(O)(C(F)(F)F)C1 (stereo unspecified) | 18.9%
28 | O=C(CNC(=O)Nc1c(F)cccc1Oc1ccccc1)NC1CC1 | 6.45%
29 | CC(=O)N1CCC(C(=O)NCCc2c[nH]c3cc(C)ccc23)CC1 | 18.1%
30 | Cc1ncc2c(n1)CN(Cc1nc(-c3ccco3)oc1C)CC2 | 2.2%
31 | OCCC1(NCc2ccc(-n3cccn3)cc2)CCOCC1 | -146%
32 | O=C(NCC1CCOC1)c1cc(-c2ccc(Cl)cc2)n[nH]1 (stereo unspecified) | -14%
33 | COC(=O)C(CNC(=O)Nc1cn[nH]c1)Cc1cccc(C)c1 (stereo unspecified) | 1.37%
34 | Cc1ccc(N(CCC#N)C(=O)CCc2cccnc2)cc1C | -7.68%
35 | CN(CCC#N)C(=O)Cn1cnc2c(Br)cccc2c1=O | -1.6%
36 | Cc1noc(CCCNC(=O)CNC(=O)c2cc3ccccc3[nH]2)n1 | 4.81%
37 | O=C(c1ccc(CN2CCCC2)cc1)N1CCCC(n2cccn2)C1 (stereo unspecified) | -1.88%
38 | c1cc(CCN2CCC(c3n[nH]c(C4CC4)n3)CC2)ccn1 | 3.39%
39 | O=C(c1ccc(O)nc1)N1CCc2ccc(O)cc2C1 | -8.77%
40 | COCCC(C)NC(=O)Nc1ccc(N2CCOC2=O)c(OC)c1 (stereo unspecified) | 6.48%
41 | COc1ccc(CN(C)Cc2cccc(C#N)c2)c(OC)c1 | -4.48%
42 | Cc1nnc(C(C)NCC2(c3ccc(Cl)cc3)CCOCC2)o1 (stereo unspecified) | -1.47%
43 | Cc1cc(CC(=O)NC(C)c2ccc(OCC3CC3)c(F)c2)n[nH]1 (stereo unspecified) | 4.75%
44 | Cn1cc(CC2CCN(C(=O)NCc3csc(C4CC4)n3)C2)cn1 (stereo unspecified) | 5.22%
45 | CCOC(=O)C(C)Nc1cccc(COCc2ccco2)c1 (stereo unspecified) | 2.1%
46 | COC(=O)NCCCC(=O)NCC1(c2cccc(Cl)c2)CC1 | 1.42%

Row | Structure (SMILES) | cytotoxicity at 10 µM
47 | CC(NCc1cnc(C2CCC2)s1)c1ccccc1-n1cccn1 (stereo unspecified) | 0.33%
48 | CCC(SC)C(=O)N1CCC(n2cccn2)CC1 (stereo unspecified) | -45.8%
49 | CN(C)C(=O)CN1CCN(C(=O)C2CSc3ccccc3O2)CC1 (stereo unspecified) | 1.84%
50 | O=C(Nc1cc2c(cc1Br)OCCO2)NC1CCS(=O)(=O)C1 (stereo unspecified) | -9.82%
51 | CN1C(=O)CC(N(C)Cc2nc3ccccc3c(=O)[nH]2)C1=O (stereo unspecified) | 7.61%
52 | CN(C)c1ccc(C(=O)NCc2ccc(N3CCOCC3)cc2)cn1 | 6.03%
53 | Cc1cc(NCc2ccc(CS(N)(=O)=O)cc2)nc(C)n1 | -7.2%
54 | NC(=O)c1cc(C2CCCN(Cc3ccc4c(c3)OCCO4)C2)n[nH]1 (stereo unspecified) | -7%
55 | CCCn1nc(-c2nc(Cc3ccc(OC)cc3)no2)ccc1=O | 0.0197%
56 | Cc1cc(F)ccc1S(=O)(=O)N1CCN(C)Cc2ccccc21 | 4.06%
57 | CS(=O)(=O)NCCC(=O)N1CCN(S(=O)(=O)c2ccc(Br)cc2)CC1 | -29.6%
58 | CNS(=O)(=O)c1cccc(C(C)NCc2ccccc2)c1 (stereo unspecified) | -2.29%
59 | Cn1c(C(=O)N2CCC(C(=O)N3CCCC3)CC2)c(Cl)c2ccccc21 | 3.12%
60 | CC(=O)c1ccccc1C(=O)NCC1(CO)CC1 | -18.9%
61 | CC1CN(C)c2ccccc2CN1C(=O)c1ccc[nH]1 (stereo unspecified) | -28.4%
62 | Cc1cc(CN2CCC(C3CCN(CCc4ccccc4)C3)CC2)[nH]n1 (stereo unspecified) | 7.19%
63 | Cc1ccc2c(c1)c(CNC(C)Cn1ccnc1)nn2C (stereo unspecified) | -6.14%
64 | COCCC1(CO)CCCN(Cc2ccc(C(F)(F)F)cc2)C1 (stereo unspecified) | -153%
65 | CCOCCn1nc(C)cc1C(=O)N1CC(C)(C)[C@@](C)(O)C1 | 0.301%
66 | O=C(c1cnn[nH]1)N1CCCC1c1nc2cc(F)ccc2[nH]1 (stereo unspecified) | 2.68%
67 | CSc1ccc2cc(CN(C)CCCN(C)C)c(=O)[nH]c2c1 | -2.72%
68 | CC(O)Cc1cn(CC2CCN(c3nccc4occc34)CC2)nn1 (stereo unspecified) | -6.64%
69 | CCOCC(=O)N1CCC(c2nccn2C)CC1 | -53.4%

Row | Structure (SMILES) | cytotoxicity at 10 µM
70 | CS(=O)(=O)NCC(=O)NCc1cccnc1-n1cnc2ccccc21 | 0.324%
71 | Cc1cc(C)cc(CN2CCN(Cc3cc(C#N)n(C)c3)CC2=O)c1 | 6.24%
72 | CN1CCN(C[C@@H]2CN(C(=O)CCc3cn[nH]c3)C[C@@H]2CO)CC1 | -0.973%
73 | Cc1nc(N)sc1C(=O)N[C@H]1CN(CCO)C[C@@H]1C1CC1 | 1.81%
74 | COc1c(F)ccc(C(=O)N2CC[C@H](CO)[C@@H](O)C2)c1F | -3.85%
75 | CCCN1CCCC2(CCN(c3nccc(OC)n3)C2)C1=O (stereo unspecified) | -4.74%
76 | Cc1cc2n(n1)CCN(c1nc(N)nc3c1CCNCC3)C2 | 7.04%
77 | O=C(Cc1cc2c(cc1Cl)OCCO2)N1CC[C@H](CO)[C@H](O)C1 | 7.96%
78 | O=C(NCC(F)(F)F)c1coc(COc2cccc(F)c2)n1 | -148%
79 | COc1ccc(C(=O)N2CCC(Oc3ccccc3C)(C(=O)O)CC2)o1 | 13.2%
80 | CCc1nc2c(c(NCc3cc(-c4cccnc4)no3)n1)CCNCC2 | 0.811%
81 | CNc1nc(N2CCN(C3CCCCC3)C(CCO)C2)nc2c1CCC2 (stereo unspecified) | -6.86%
82 | OC[C@H]1CN(Cc2c(Cl)cccc2Cl)C[C@H]1CN1CCCCC1 | -140%
83 | CN(CCO)Cc1nnc(C2CCN(C(=O)c3cc[nH]c3)CC2)n1C | 1.37%
84 | Cc1ncsc1CN(Cc1ccccc1)Cc1ccncc1 | -4.45%
85 | CCN(Cc1cc(F)ccc1Cl)C1CCS(=O)(=O)C1 (stereo unspecified) | 5.29%
86 | CCc1cnc(C)nc1NCCN1CCCCCC1 | -10.8%
87 | CC(C)NC(=O)c1nnn(-c2cccc(C(F)(F)F)c2)c1N | -11.5%
88 | COC(=O)c1cc(OCC2CCC2)cc(C(=O)N[C@@H]2CNCC[C@H]2O)c1 | -12%
89 | COc1cccc(S(=O)(=O)N2CCC(O)(CN(C)C)C2)c1 (stereo unspecified) | 3.85%
90 | Cn1ccnc1CN1CCN(CC(=O)NCc2ccccc2F)CC1 | -22.1%
91 | CCC1c2ccsc2CCN1C(=O)NCc1cc(C)on1 (stereo unspecified) | -10.2%
92 | Cc1ccc(C(CNC(=O)NCc2ccccn2)N2CCOCC2)o1 (stereo unspecified) | -14.9%

Row | Structure (SMILES) | cytotoxicity at 10 µM
93 | O=C(CCc1ccccn1)N1CCCC(n2cncn2)C1 (stereo unspecified) | -15.5%
94 | O=C(c1cccc2cn[nH]c12)N1CCCC1c1noc(C2CC2)n1 (stereo unspecified) | -16.8%
95 | Cc1nc(C2CCN(C(=O)c3cc(C4CC4)[nH]n3)CC2)no1 | -6.44%
96 | Cn1c(C2CC2)nc2c1CCN(CCOc1cccc(F)c1)C2 | -13.1%
97 | Cn1c(C2CC2)nc2c1CCN(CC(=O)Nc1nccs1)C2 | -9.83%
98 | CNC(=O)NC(=O)CCN1CCN(c2nccs2)CC1 | -11.1%
99 | CS(=O)(=O)CCNC(=O)c1ccc(-c2ccco2)[nH]c1=O | -22.8%
100 | Cc1nn(C)c(C)c1C1CCCN1CC(=O)Nc1nccs1 (stereo unspecified) | -21.6%
101 | c1cnnc(N2CCCC(NCc3cccc4c3OCCCO4)C2)c1 (stereo unspecified) | -19.8%
102 | CC(C)Oc1ncccc1CNC(=O)c1cc(C2CC2)on1 | -17.7%
103 | COc1cc(C)nc(N2CCN(C(=O)c3ccoc3C)CC2)n1 | -21.8%
104 | O=C(NC1CCN(c2snc3ccccc23)CC1)C1CCC1 | 4.5%
105 | O=C(NCCCn1ccnc1)N1CCN(c2cccs2)CC1 | -2.53%
106 | CN1CC(=O)N(c2cnn(C)c2)CC12CCN(Cc1nccn1C)C2 (stereo unspecified) | -15.3%
107 | CCO[C@H]1CO[C@@]2(CCCN(Cc3nc(C)cs3)C2)C1 | -9.75%
108 | Cc1nc(C2CCCNC2)nc2c1CCCN2Cc1ccccn1 (stereo unspecified) | -2.76%
109 | CC1c2ncc(COCC3CCOCC3)n2CCN1Cc1cccnc1 (stereo unspecified) | 5.95%
110 | Cc1ccc(CN2CC[C@@H](N3CCOCC3)[C@@H]2Cc2cccnc2)o1 | 9.55%
111 | Cn1ccc(C(=O)NC2CCC23CCN(CC2CCOCC2)CC3)c1 (stereo unspecified) | -149%
